Measured values as given in ChEMBL document CHEMBL1123585, “Differential effects of N-terminal modifications on the biological potencies of growth hormone releasing factor analogues with varying chain lengths” (1987).
Blank lines part the entries; values can stand above or below the compound they belong to.

Legend:
[1] = biological target: T1, Growth hormone-releasing hormone receptor (Rattus norvegicus) (UniProt Q02644); test: Effect on growth hormone release(GRF) was determined in nembutal-anesthetized rat, at dose of 100 ug/100 g body weight.; format: functional
T1 sequence (whole entry): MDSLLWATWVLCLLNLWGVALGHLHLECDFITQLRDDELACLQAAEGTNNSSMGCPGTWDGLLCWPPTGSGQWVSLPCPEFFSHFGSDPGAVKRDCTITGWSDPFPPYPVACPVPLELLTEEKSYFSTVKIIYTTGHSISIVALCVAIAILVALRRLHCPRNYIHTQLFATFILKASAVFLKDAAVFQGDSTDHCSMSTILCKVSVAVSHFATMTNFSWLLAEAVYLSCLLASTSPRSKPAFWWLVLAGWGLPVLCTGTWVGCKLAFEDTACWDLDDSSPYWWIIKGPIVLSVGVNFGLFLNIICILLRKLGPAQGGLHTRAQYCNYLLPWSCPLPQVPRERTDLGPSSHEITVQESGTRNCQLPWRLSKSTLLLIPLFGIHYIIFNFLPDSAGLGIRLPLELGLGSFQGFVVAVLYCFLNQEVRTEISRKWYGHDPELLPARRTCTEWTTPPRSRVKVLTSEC
Method in brief: (§1)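 Male Charles River rats (175-275 g), anesthetized with sodium pentobarbital 6 mg/100 g body weight. Six to nine per group. Peptide or saline given subcutaneously in 0.5 mL, 30 min after anesthetic. Jugular vein blood taken 15 min post-injection. Plasma GH measured by radioimmunoassay and reported as ng/mL, mean ± SEM.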

[2] = tested on: Rattus norvegicus; test: Effect on growth hormone release(GRF) was determined in nembutal-anesthetized rat, at dose of 40 ug/100 g body weight.; format: functional, organism-based; method in brief: as §1
[3] = biological target: T1, Growth hormone-releasing hormone receptor (Rattus norvegicus); test: Tested for the potency of growth hormone (GRF) on subcutaneous administration in anesthetized male Charles River rats; format: functional, organism-based
Method in brief: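 Pentobarbital-anesthetized male rats (175-275 g), six to nine per group, received two subcutaneous doses of analogue or of reference GRF(1-29)NH2, in 0.5 mL, 30 min after anesthesia. Plasma GH measured by RIA 15 min later. Potency with 95% confidence limits calculated from a four-point assay design by the Pugsley method.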

[4] = tested on: Rattus norvegicus; test: Effect on growth hormone release(GRF) was determined in nembutal-anesthetized rat, at dose of 1 ug/100 g body weight.; format: functional, organism-based; method in brief: as §1
[5] = tested on: Rattus norvegicus; test: Effect on growth hormone release(GRF) was determined in nembutal-anesthetized rat, at dose of 0.4 ug/100 g body weight.; format: functional, organism-based; method in brief: as §1
[6] = species: Rattus norvegicus; test: In vitro rat pituitary cell growth hormone response to the compound was obtained; format: functional, Pituitary gland cell
[7] = tested on: Rattus norvegicus; test: Effect on growth hormone release(GRF) was determined in nembutal-anesthetized rat, at dose of 0.5 ug/100 g body weight.; format: functional, organism-based; method in brief: as §1
[8] = tested on: Rattus norvegicus; test: Effect on growth hormone release(GRF) was determined in nembutal-anesthetized rat, at dose of 0.2 ug/100 g body weight.; format: functional, organism-based; method in brief: as §1
[9] = tested on: Rattus norvegicus; test: Effect on growth hormone release(GRF) was determined in nembutal-anesthetized rat, at dose of 32 ug/100 g body weight.; format: functional, organism-based; method in brief: as §1
[10] = tested on: Rattus norvegicus; test: Effect on growth hormone release(GRF) was determined in nembutal-anesthetized rat, at dose of 80 ug/100 g body weight.; format: functional, organism-based; method in brief: as §1
[11] = biological target: T1, Growth hormone-releasing hormone receptor (Rattus norvegicus); test: In vitro rat pituitary cell growth hormone response was obtained; format: functional, cell-based; conditions: Pituitary gland cell
[12] = tested on: Rattus norvegicus; test: Effect on growth hormone release(GRF) was determined in nembutal-anesthetized rat, at dose of 125 ug/100 g body weight.; format: functional, organism-based; method in brief: as §1
[13] = tested on: Rattus norvegicus; test: Effect on growth hormone release(GRF) was determined in nembutal-anesthetized rat, at dose of 50 ug/100 g body weight.; format: functional, organism-based; method in brief: as §1
[14] = tested on: Rattus norvegicus; test: Effect on growth hormone release(GRF) was determined in nembutal-anesthetized rat, at dose of 10 ug/100 g body weight.; format: functional, organism-based; method in brief: as §1
[15] = tested on: Rattus norvegicus; test: Effect on growth hormone release(GRF) was determined in nembutal-anesthetized rat, at dose of 25 ug/100 g body weight.; format: functional, organism-based; method in brief: as §1
[16] = tested on: Rattus norvegicus; test: Effect on growth hormone release (GRF) was determined in nembutal-anesthetized rat, at dose of 25 ug/100 g body weight.; format: functional, organism-based; method in brief: as §1
[17] = tested on: Rattus norvegicus; test: Effect on growth hormone release (GRF) was determined in nembutal-anesthetized rat, at dose of 62.5 ug/100 g body weight.; format: functional, organism-based; method in brief: as §1

- Plasma GH release [1]: 406 ng/mL
- Potency [3]: < 1%
Compound: CC[C@H](C)[C@H](NC(=O)[C@H](C)NC(=O)[C@H](CC(=O)O)NC(=O)[C@H](C)NC(=O)[C@@H](N)Cc1ccc(O)cc1)C(=O)N[C@@H](Cc1ccccc1)C(=O)N[C@H](C(=O)N[C@@H](CC(N)=O)C(=O)N[C@@H](CO)C(=O)N[C@@H](Cc1ccc(O)cc1)C(=O)N[C@@H](CCCN=C(N)N)C(=O)N[C@@H](CCCCN)C(=O)N[C@H](C(=O)N[C@@H](CC(C)C)C(=O)NCC(=O)N[C@@H](CCC(N)=O)C(=O)N[C@@H](CC(C)C)C(=O)N[C@@H](CO)C(=O)N[C@@H](C)C(=O)N[C@@H](CCCN=C(N)N)C(=O)N[C@@H](CCCCN)C(=O)N[C@@H](CC(C)C)C(=O)N[C@@H](CC(C)C)C(=O)N[C@@H](CCCN=C(N)N)C(N)=O)C(C)C)[C@@H](C)O
- Plasma GH release [2]: 392 ng/mL

- Potency [3]: 1630%
Compound: CC[C@H](C)[C@H](NC(=O)[C@H](C)NC(=O)[C@H](CC(=O)O)NC(=O)[C@@H](C)N(C)C(=O)[C@@H](N)Cc1ccc(O)cc1)C(=O)N[C@@H](Cc1ccccc1)C(=O)N[C@H](C(=O)N[C@@H](CC(N)=O)C(=O)N[C@@H](CO)C(=O)N[C@@H](Cc1ccc(O)cc1)C(=O)N[C@@H](CCCN=C(N)N)C(=O)N[C@@H](CCCCN)C(=O)N[C@H](C(=O)N[C@@H](CC(C)C)C(=O)NCC(=O)N[C@@H](CCC(N)=O)C(=O)N[C@@H](CC(C)C)C(=O)N[C@@H](CO)C(=O)N[C@@H](C)C(=O)N[C@@H](CCCN=C(N)N)C(=O)N[C@@H](CCCCN)C(=O)N[C@@H](CC(C)C)C(=O)N[C@@H](CC(C)C)C(=O)N[C@@H](CCC(N)=O)C(=O)N[C@@H](CC(=O)O)C(=O)N[C@H](C(=O)N[C@@H](CCSC)C(=O)N[C@@H](CO)C(=O)N[C@@H](CCCN=C(N)N)C(N)=O)[C@@H](C)CC)C(C)C)[C@@H](C)O
- Plasma GH release [4]: 1720 ng/mL
- Plasma GH release [5]: 761 ng/mL

- Potency [3]: 20%
Compound: CC[C@H](C)[C@H](NC(=O)[C@H](C)NC(=O)[C@H](CC(=O)O)NC(=O)[C@@H](C)NC(=O)[C@@H](N)Cc1ccc(O)cc1)C(=O)N[C@@H](Cc1ccccc1)C(=O)N[C@H](C(=O)N[C@@H](CC(N)=O)C(=O)N[C@@H](CO)C(=O)N[C@@H](Cc1ccc(O)cc1)C(=O)N[C@@H](CCCN=C(N)N)C(=O)N[C@@H](CCCCN)C(=O)N[C@H](C(=O)N[C@@H](CC(C)C)C(=O)NCC(=O)N[C@@H](CCC(N)=O)C(=O)N[C@@H](CC(C)C)C(=O)N[C@@H](CO)C(=O)N[C@@H](C)C(=O)N[C@@H](CCCN=C(N)N)C(=O)N[C@@H](CCCCN)C(=O)N[C@@H](CC(C)C)C(=O)N[C@@H](CC(C)C)C(=O)N[C@@H](CCCN=C(N)N)C(N)=O)C(C)C)[C@@H](C)O
- Plasma GH release [12]: 2790 ng/mL
- Plasma GH release [13]: 1020 ng/mL

The next lines start with the compound.

Compound: CC[C@H](C)[C@H](NC(=O)[C@H](C)NC(=O)[C@H](CC(=O)O)NC(=O)[C@@H](C)NC(=O)[C@@H](N)Cc1ccc(O)cc1)C(=O)N[C@@H](Cc1ccccc1)C(=O)N[C@H](C(=O)N[C@@H](CC(N)=O)C(=O)N[C@@H](CO)C(=O)N[C@@H](Cc1ccc(O)cc1)C(=O)N[C@@H](CCCN=C(N)N)C(=O)N[C@@H](CCCCN)C(=O)N[C@H](C(=O)N[C@@H](CC(C)C)C(=O)NCC(=O)N[C@@H](CCC(N)=O)C(=O)N[C@@H](CC(C)C)C(=O)N[C@@H](CO)C(=O)N[C@@H](C)C(=O)N[C@@H](CCCN=C(N)N)C(=O)N[C@@H](CCCCN)C(=O)N[C@@H](CC(C)C)C(=O)N[C@@H](CC(C)C)C(=O)N[C@@H](CCC(N)=O)C(=O)N[C@@H](CC(=O)O)C(=O)N[C@H](C(=O)N[C@@H](CCSC)C(=O)N[C@@H](CO)C(=O)N[C@@H](CCCN=C(N)N)C(N)=O)[C@@H](C)CC)C(C)C)[C@@H](C)O
- Potency [6]: 5340%
- Plasma GH release [7]: 2180 ng/mL
- Plasma GH release [8]: 1210 ng/mL
- Potency [3]: 4450%

Compound: CC[C@H](C)[C@H](NC(=O)[C@H](C)NC(=O)[C@H](CC(=O)O)NC(=O)[C@@H](C)NC(=O)[C@@H](N)Cc1ccc(O)cc1)C(=O)N[C@@H](Cc1ccccc1)C(=O)N[C@H](C(=O)N[C@@H](CC(N)=O)C(=O)N[C@@H](CO)C(=O)N[C@@H](Cc1ccc(O)cc1)C(=O)N[C@@H](CCCN=C(N)N)C(=O)N[C@@H](CCCCN)C(=O)N[C@H](C(=O)N[C@@H](CC(C)C)C(=O)NCC(=O)N[C@@H](CCC(N)=O)C(=O)N[C@@H](CC(C)C)C(=O)N[C@@H](CO)C(=O)N[C@@H](C)C(=O)N[C@@H](CCCN=C(N)N)C(=O)N[C@@H](CCCCN)C(=O)N[C@@H](CC(C)C)C(=O)N[C@@H](CC(C)C)C(=O)N[C@@H](CCC(N)=O)C(N)=O)C(C)C)[C@@H](C)O
- Plasma GH release [9]: 499 ng/mL
- Plasma GH release [10]: 1370 ng/mL
- Potency [11]: 0.004%
- Potency [3]: 16%

Compound: CC[C@H](C)[C@H](NC(=O)[C@H](C)NC(=O)[C@H](CC(=O)O)NC(=O)[C@H](C)NC(=O)[C@@H](N)Cc1ccc(O)cc1)C(=O)N[C@@H](Cc1ccccc1)C(=O)N[C@H](C(=O)N[C@@H](CC(N)=O)C(=O)N[C@@H](CO)C(=O)N[C@@H](Cc1ccc(O)cc1)C(=O)N[C@@H](CCCN=C(N)N)C(=O)N[C@@H](CCCCN)C(=O)N[C@H](C(=O)N[C@@H](CC(C)C)C(=O)NCC(=O)N[C@@H](CCC(N)=O)C(=O)N[C@@H](CC(C)C)C(=O)N[C@@H](CO)C(=O)N[C@@H](C)C(=O)N[C@@H](CCCN=C(N)N)C(=O)N[C@@H](CCCCN)C(=O)N[C@@H](CC(C)C)C(=O)N[C@@H](CC(C)C)C(=O)N[C@@H](CCC(N)=O)C(=O)N[C@@H](CC(=O)O)C(=O)N[C@H](C(=O)N[C@@H](CCSC)C(=O)N[C@@H](CO)C(=O)N[C@@H](CCCN=C(N)N)C(N)=O)[C@@H](C)CC)C(C)C)[C@@H](C)O
- Plasma GH release [14]: 1180 ng/mL
- Plasma GH release [15]: 2570 ng/mL
- Potency [11]: 100%
- Potency [3]: 100%

Compound: H-YADAIFTNSYRKVLGQLSARKLLQDILSR-NH2
- Plasma GH release [16]: 1410 ng/mL
- Plasma GH release [17]: 1720 ng/mL
- Potency [11]: 2%
- Potency [3]: 57%

Compound: CC[C@H](C)[C@H](NC(=O)[C@H](C)NC(=O)[C@H](CC(=O)O)NC(=O)[C@@H](C)NC(=O)[C@@H](N)Cc1ccc(O)cc1)C(=O)N[C@@H](Cc1ccccc1)C(=O)N[C@H](C(=O)N[C@@H](CC(N)=O)C(=O)N[C@@H](CO)C(=O)N[C@@H](Cc1ccc(O)cc1)C(=O)N[C@@H](CCCN=C(N)N)C(=O)N[C@@H](CCCCN)C(=O)N[C@H](C(=O)N[C@@H](CC(C)C)C(=O)NCC(=O)N[C@@H](CCC(N)=O)C(=O)N[C@@H](CC(C)C)C(=O)N[C@@H](CO)C(=O)N[C@@H](C)C(=O)N[C@@H](CCCN=C(N)N)C(=O)N[C@@H](CCCCN)C(=O)N[C@@H](CC(C)C)C(=O)N[C@@H](CC(C)C)C(=O)N[C@@H](CCC(N)=O)C(=O)N[C@@H](CC(=O)O)C(=O)N[C@H](C(=O)N[C@@H](CC(C)C)C(N)=O)[C@@H](C)CC)C(C)C)[C@@H](C)O (stereo in doubt; 3)
- Plasma GH release [1]: 507 ng/mL
- Plasma GH release [2]: 741 ng/mL
- Potency [11]: 0.001%
- Potency [3]: < 5%
